Drawing on ChEMBL document CHEMBL2311353, “Synthesis and antiproliferative activities of N-(naphthalen-2-yl)acetamide and N-(substituted phenyl)acetamide bearing quinolin-2(1H)-one and 3,4-dihydroquinolin-2(1H)-one derivatives” (Eur J Med Chem, 2013), this text covers IC50 for five compounds.

The subject of one experiment is A498. The experiment is described as follows: Antiproliferative activity against human A498 cells after 72 hrs by MTT assay. As to conditions: A498, 72 h. The format is functional, cell-based. An outline of the steps:
(§1)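 Log-phase cells were seeded, left overnight, then exposed to a range of compound concentrations for 72 h. MTT at 0.4 mg/mL in MEM was added for 2 h, and formazan was read at 570 nm. GI50 was taken from percent conversion relative to mock-treated controls.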
(In general: Tetrazolium assays rely on reduction of a dye to a coloured formazan, in cell work by metabolically active cells.)

A short description of experiment [1]: Antiproliferative activity against human NPC-TW01 cells after 72 hrs by MTT assay. The format is functional, cell-based. As to conditions: NPC-TW01, 72 h. An outline of the steps:
as §1

For a further experiment, the system named is MKN-45. Put plainly: Antiproliferative activity against human MKN45 cells after 72 hrs by MTT assay. Format: functional, cell-based. The following applies: MKN-45, 72 h. An outline of the steps: as §1
The next experiment has as its system NCI-H661. The experiment is described as follows: Antiproliferative activity against human NCI-H661 cells after 72 hrs by MTT assay. The format is functional, cell-based. The following applies: NCI-H661, 72 h. An outline of the steps: as §1
A short description of experiment [2]: Antiproliferative activity against human Hep3B cells after 72 hrs by MTT assay. The format is functional, cell-based, Hep 3B2. A digest of the protocol: as §1

As to `O=C(COc1ccc2c(c1)NC(=O)CC2)Nc1ccccc1`, the IC50 came out at 12 µM in the experiment with A498; 16 µM in experiment [1]; 32.4 µM with MKN-45; 21.8 µM in the experiment with NCI-H661; 27.2 µM in experiment [2].

Turning to `O=C(COc1ccc2c(c1)NC(=O)CC2)Nc1ccc2ccccc2c1`, the IC50 with A498 is 8.6 µM; in experiment [1] it was 8.9 µM; in the experiment with MKN-45, 26.9 µM; in the experiment with NCI-H661, 11.2 µM; in experiment [2] it was 19.2 µM.

Turning to `COc1ccc(NC(=O)COc2ccc3c(c2)NC(=O)CC3)cc1`, the 50% inhibitory concentration (IC50) with A498 was found to be 19.3 µM; in experiment [1] it was 13.1 µM; in the experiment on MKN-45, 36.3 µM; with NCI-H661 it was 16.4 µM; in experiment [2] it was 31.1 µM.

Turning to `O=C(COc1ccc2c(c1)NC(=O)CC2)Nc1ccc(F)cc1`, the IC50 was 11.3 µM in the experiment on A498; 15.8 µM in experiment [1]; 38.6 µM with MKN-45; 15.3 µM with NCI-H661; 27 µM in experiment [2].

With `O=C(COc1ccc2c(c1)NC(=O)CC2)Nc1ccc(-c2ccccc2)cc1`, the IC50 with A498 was found to be 12 µM; in experiment [1], 2.9 µM; in the experiment on MKN-45, 32.4 µM; in the experiment with NCI-H661, 15.4 µM; in experiment [2] it was 8.1 µM.

Broadly, the IC50 is the concentration that gives 50% inhibition. Low values mean higher potency, high ones lower potency.
